Compound activity: PubChem, Broad Institute
Hits are enriched below; roughly 1.3% of the tested compounds scored in any of these assays.
PDI inh = inhibitors of human PDI, primary screen, biochemical, turbidity, single point, plate reader; Protein disulfide-isomerase (Homo sapiens), P07237; PDI insulin aggregation turbidity, A650, 90 min; inhibition, % at 10 µM; 350,000 compounds, 0.052% hits; AID 588391, 2011;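 active means mean inhibition across replicates of 30% or more, whatever share of single replicates reach that level; inconclusive means mean inhibition below 30% while every single replicate reaches 30%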
ERp5 inh = inhibitors of ERp5-driven insulin aggregation, primary screen, biochemical, turbidity, absorbance 650 nm, single point | Protein disulfide-isomerase A6 (Homo sapiens), Q15084 | 90 min | inhibition, % at 9.99 µM | 350,000 compounds, 0.05% hits;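 active means mean replicate inhibition above about 25%, with every replicate also reaching it, limit read from the data, passing the limit was not always enough; inconclusive means only one of those two criteria met; inactive means neither criterion met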
MLL AF4-AF9 inh = inhibitors of AF4 peptide binding to AF9, primary screen, biochemical, AlphaScreen, biotin-AF4 peptide, FLAG-AF9, single point. 350,000 compounds, 0.47% hits. AID 651704, 2012. inhibition, % at 10 µM. Protein AF-9 (Homo sapiens), P42568;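 active means every replicate reaching a set inhibition limit, whatever the replicate mean, cut at about 25% in these data; inconclusive means mean inhibition reaches that limit but some replicates miss it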
Target sequence (P42568 whole entry, looked up): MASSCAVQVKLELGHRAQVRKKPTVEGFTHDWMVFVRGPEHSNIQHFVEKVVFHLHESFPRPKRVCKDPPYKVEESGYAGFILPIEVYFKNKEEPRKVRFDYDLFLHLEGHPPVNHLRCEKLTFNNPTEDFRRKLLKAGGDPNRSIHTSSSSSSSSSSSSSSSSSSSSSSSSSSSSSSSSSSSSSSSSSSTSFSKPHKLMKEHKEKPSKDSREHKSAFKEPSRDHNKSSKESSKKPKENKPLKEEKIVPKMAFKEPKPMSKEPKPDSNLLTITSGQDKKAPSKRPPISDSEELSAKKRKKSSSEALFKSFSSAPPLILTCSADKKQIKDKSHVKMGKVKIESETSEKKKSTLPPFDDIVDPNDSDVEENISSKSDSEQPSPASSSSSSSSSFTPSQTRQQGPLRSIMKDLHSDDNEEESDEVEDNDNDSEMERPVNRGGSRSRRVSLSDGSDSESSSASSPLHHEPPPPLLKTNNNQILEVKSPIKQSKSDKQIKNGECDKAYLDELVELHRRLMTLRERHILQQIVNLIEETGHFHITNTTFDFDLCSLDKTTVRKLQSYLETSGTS
SIRT5 block = SIRT5 desuccinylase inhibitors, primary screen, biochemical, fluorescence imaging, single point, set 5; Purified SirT5, succinyl-peptide AMC, trypsin-coupled fluorescence; 330,000 compounds, 1.1% hits; NAD-dependent protein deacylase sirtuin-5, mitochondrial (Homo sapiens), Q9NXA8; inhibition, % at 15 µM; in the data active means inhibition above about 15%; inconclusive means no clear call, values can overlap the other calls
FN deposit inh = inhibitors of fibronectin matrix deposition, primary screen, AH1F cells, Alexa488-fibronectin fluorescence, plate reader; AH1F fibroblasts, overnight; inhibition, % at 12.6 µM; 350,000 compounds, 0.086% hits; AID 743247, 2014;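 active means mean inhibition across replicates of 30% or more, regardless of how many single replicates reach that level; inconclusive means mean under 30% yet at least half of replicates reach 30%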
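Material: AH1F fibroblast monolayer depositing Alexa488-labelled fibronectin into matrix | Input: 10000 AH1F cells/well | Medium: DMEM plus 2% serum, read in PBS | Reagent: Alexa488-fibronectin, 24 nM final in well | Compound dosing: One dose per compound, pinned | Schedule: 1 h adhesion, overnight exposure | Measured by: Fluorescence at 485 nm excitation, 525 nm emission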
Hits are given with their value; 0 = inactive; ? = inconclusive; - = not tested or not shown; ! = repeats disagree.

SMILES	PDI inh	ERp5 inh	MLL AF4-AF9 inh	SIRT5 block	FN deposit inh
O=C(O)c1ccc(N2C(=O)CSC2c2cccc([N+](=O)[O-])c2)cc1 (stereo unspecified)	0	0	0	0	0
C[C@@H]1CN([C@@H](C)CO)C(=O)c2cc(NS(=O)(=O)c3ccc(Cl)cc3)ccc2O[C@@H](C)CCCCO[C@@H]1CN(C)Cc1ccccc1	-	0	0	18.1	0
COc1cc(N=Nc2ccc(Br)cc2)cc(C=O)c1O	0	0	0	18	0
Cc1cccc(N2CCN(C(=O)CCc3nc4ccccc4[nH]3)CC2C)c1 (stereo unspecified)	-	0	0	17	0
CCNC(=O)N(C)C[C@H]1N[C@@](C)(C(=O)OC)[C@H]2C(=O)N(C)C(=O)[C@@H]12	0	0	0	0	0
COc1cc(NC(C)CCCN)c2ncccc2c1 (stereo unspecified)	0	0	30.7	0	0
Cc1sc2nc(N3CCOCC3)[nH]c(=O)c2c1-c1ccccc1	0	0	0	31.3	0
CC(C)NC(=O)N(C)C[C@H]1Oc2ccc(N)cc2C(=O)N(C)C[C@H]1C	-	-	-	-	0
O=C(O)c1ccccc1NS(=O)(=O)c1ccc(NNC(=S)Nc2ccc(OC(F)F)cc2)c([N+](=O)[O-])c1	0	0	27	24	0
CC(=O)N1CCCc2cc(S(=O)(=O)N3CCCC(C(=O)NCc4ccccc4Cl)C3)ccc21 (stereo unspecified)	0	0	31.6	0	0
CCOC(=O)N1CCN(S(=O)(=O)c2ccc(C(=O)N(CCN(C)C)c3nc4c(C)cccc4s3)cc2)CC1	0	0	0	0	0
COC(=O)[C@@]12C[C@@H](CC(=O)NCc3ccccc3)C(=O)N(Cc3cccc4ccccc34)C1=CCC(C)(C)C2	-	0	-	0	0
CCC(=O)Nc1ccc2c(c1)OC[C@@H](C)N(Cc1ccccc1F)C[C@H](C)[C@@H](OC)CN(C)C2=O	-	0	0	0	0
C[C@@H]1CCCCO[C@H](CN(C)CC2CC2)[C@H](C)CN([C@@H](C)CO)C(=O)c2cc(NC(=O)Nc3ccc4c(c3)OCO4)ccc2O1	-	0	34.4	0	0
COc1ccc2c3c(n(C)c2c1)[C@@H](CO)NCC31CCN(Cc2cc(F)ccc2F)CC1	-	0	32.5	0	0
CN1C(=O)c2cccc3c(Cl)ccc(c23)C1=O	0	-	-	-	0
N#CC1=C(N)C(C#N)(C#N)[C@H](c2cccnc2)[C@H]2CN(C(=O)OCc3ccccc3)CC=C12	0	0	0	16	0
CNC[C@H]1Oc2c(NC(=O)c3ccc(-c4nccs4)cc3)cccc2C(=O)N([C@H](C)CO)C[C@H]1C	-	0	0	28	0
COc1ccccc1C#Cc1ccc([C@H]2[C@@H](CO)N3CCCCN(C(=O)C4CCCC4)C[C@@H]23)cc1	-	0	0	19	-
O=C(CNc1ccc(Br)cc1)c1ccc(O)cc1	0	0	0	17.4	0
COc1ccc(NC(=O)N2CCCCN3[C@H](C2)[C@@H](c2ccc(C#Cc4ccccc4)cc2)[C@@H]3CO)cc1	-	0	0	16	-
CC(C)(C)n1nnnc1C(c1cccnc1)N1CCOCC1 (stereo unspecified)	0	0	0	20	0
CCOc1ccc(NC(=O)Nc2cc(-c3ccccc3)sc2C(=O)OC)cc1	0	0	0	16	0
O=C1c2ccccc2C(=O)N1SC1CCCCC1	0	-	-	-	-
C[C@@H]1CN([C@H](C)CO)C(=O)c2cc(NS(=O)(=O)c3ccccc3)ccc2O[C@@H](C)CCCCO[C@H]1CN(C)Cc1ccc(C(F)(F)F)cc1	-	0	0	19	0
SMILES	PDI inh	ERp5 inh	MLL AF4-AF9 inh	SIRT5 block	FN deposit inh
COC(=O)[C@]1(C)N[C@H](CN(C)C(=O)c2ccccc2)[C@@H]2C(=O)N(C)C(=O)[C@@H]21	0	0	0	34	0
C[C@H]1CN([C@@H](C)CO)S(=O)(=O)c2ccc(/C=C/c3ccccc3)cc2O[C@@H]1CN(C)Cc1ccccc1	-	0	0	21.6	-
CC(=O)c1ccc(NC(=S)N2CC(C)CC(C)C2)cc1 (stereo unspecified)	0	0	0	16	0
COc1ccc2cc3cc(C(=O)N4CCCCC4C)oc3nc2c1 (stereo unspecified)	0	0	0	18	0
COc1ccc(NC(=O)Nc2ccc3c(c2)C(=O)N([C@@H](C)CO)C[C@@H](C)[C@@H](CN(C)C)OCCCC[C@@H](C)O3)cc1	-	0	0	0	-
COc1ccc(-c2c(C)nn3c(-c4ccccc4)cc(C)nc23)cc1	-	0	26.6	0	-
CN(C(=O)c1cccc(NC(=O)Cc2ccc(NC(=O)C3CCN(C(=O)C4CCCCC4)CC3)cc2)c1)C1CCCCC1	0	0	0	25.1	0
COC(=O)c1[nH]c2cc(C)ccc2c1NC(=O)CN1CCOCC1	0	0	0	0	0
Cn1cc([N+](=O)[O-])c(C(=O)NNC(=O)c2ccc([N+](=O)[O-])cc2Cl)n1	0	0	0	0	0
Cc1nc2c(n1O)CCC/C2=N\O	0	-	-	-	-
Cc1c(C(=O)OCC(O)=C(C#N)c2nc3ccccc3[nH]2)oc2ccc(Br)cc12	0	0	0	30.5	0
O=C(NCCNC(=O)Oc1cccc2ccccc12)Oc1cccc2ccccc12	0	0	0	26	0
O=C(NC(Cc1ccc(O)cc1)C(=O)N=Nc1c(O)[nH]c2ccccc12)c1ccccc1 (stereo unspecified)	44.9	0	0	0	0
O=C(C[C@H]1CC[C@H]2[C@@H](COC[C@H](O)CN2C(=O)Nc2ccc(F)cc2)O1)NCCc1ccncc1	-	0	0	18.0	0
COc1ccccc1C(CC(=O)c1ccccc1)C(=O)c1ccccc1 (stereo unspecified)	-	0	0	17	-
COc1ccc(N2CCN(CCCNC(=O)c3cc4sccc4n3C)CC2)cc1	0	0	28	0	-
Cc1sc2nc(CN3CCOCC3)[nH]c(=O)c2c1-c1ccccc1	0	-	-	-	0
COc1ccc(CN(C)C[C@@H]2OCCCC[C@H](C)Oc3ccc(NC(=O)Nc4ccc(F)cc4)cc3C(=O)N([C@H](C)CO)C[C@@H]2C)cc1	-	0	0	0	-
CCOc1ccc(N2C(=O)/C(=C\c3ccc(OC)c(O)c3)S(=O)(=O)C2c2cccc([N+](=O)[O-])c2)cc1 (stereo unspecified)	0	0	0	0	0
Cc1[nH]c(-c2ccc(F)cc2)cc1C(=O)N1CCN(c2ccccc2)CC1	0	0	0	0	0
